Test results taken from ChEMBL document CHEMBL1122463, “2,3-dihydro-3-(1-pyrryl)spiro[benzofuran-2,4'-piperidine]s and 2,3-dihydro-3-(1-pyrryl)spiro[benzofuran-2,3'-pyrrolidine]s: novel antihypertensive agents” (1983).

Legend:
Assay type in all cases: functional, Blood
[1] = species: Rattus norvegicus; experiment: Oral hypotensive activity in spontaneously hypertensive rats by using tail-cuff method measured as the initial BP
Outline: (§1)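 Okamoto-Aoki strain spontaneously hypertensive rats. Compounds were suspended in distilled water with Tween 80 and given orally every day at 50, 30, 10 or 3 mg/kg. Systolic BP was measured by tail-cuff plethysmography on day 1 (predose and 2 h), day 3 (predose and 2 h) and day 5 (predose, 2 and 4 h). The screen used 4 rats; dose-response used 4–8 rats per dose.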

[2] = species: Rattus norvegicus; experiment: Oral hypotensive activity in spontaneously hypertensive rats by using tail-cuff method measured as change in systolic BP
Outline: (§2)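 Okamoto-Aoki spontaneously hypertensive rats. Compound suspended in distilled water with Tween 80, given po daily, screening dose 50 mg/kg, dose-response at 50, 30, 10 or 3 mg/kg unless stated. Systolic BP by tail-cuff plethysmography on day 1 predose and 2 h, day 3 predose and 2 h, and day 5 predose, 2 and 4 h. Reported as peak decrease on day 3 (or day 5) at 2 h ± SEM. n = 4 in screen, 4–8 per dose.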

[3] = system: Rattus norvegicus; experiment: (§3) Oral hypotensive activity in spontaneously hypertensive rats by using tail-cuff method measured as change in systolic BP at the dose of 5 mg/kg po.; outline: as §2
[4] = system: Rattus norvegicus; experiment: (§4) Oral hypotensive activity in spontaneously hypertensive rats by using tail-cuff method measured as change in systolic BP at the dose of 10 mg/kg po.; outline: as §2
[5] = system: Rattus norvegicus; experiment: as §3; outline: as §1; remark: listed apart in the source
[6] = system: Rattus norvegicus; experiment: (§5) Oral hypotensive activity in spontaneously hypertensive rats by using tail-cuff method measured as change in systolic BP at the dose of 50 mg/kg po.; outline: as §1
[7] = system: Rattus norvegicus; experiment: (§6) Oral hypotensive activity in spontaneously hypertensive rats by using tail-cuff method measured as change in systolic BP at the dose of 25 mg/kg po.; outline: as §2
[8] = system: Rattus norvegicus; experiment: as §5; outline: as §2; remark: listed apart in the source
[9] = system: Rattus norvegicus; experiment: as §4; remark: listed apart in the source
Outline: (§7)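 SHR of the Okamoto-Aoki strain, dosed orally every day with compound suspended in distilled water with Tween 80. Systolic pressure was taken by tail-cuff plethysmography on day 1 (predose, 2 h), day 3 (predose, 2 h) and day 5 (predose, 2 and 4 h). Initial BP is the pretreatment systolic pressure, with 4–8 rats per dose in the dose-response screen.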

[10] = system: Rattus norvegicus; experiment: as §6; outline: as §7; remark: listed apart in the source
[11] = system: Rattus norvegicus; experiment: as §3; outline: as §7; remark: listed apart in the source
[12] = species: Rattus norvegicus; experiment: Hypotensive activity in renal hypertensive rats by using tail-cuff method measured as initial BP
Outline: (§8)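 Renal hypertension made in male Sprague-Dawley rats (Grollman modification). Under pentobarbital (50 mg/kg ip), the right kidney was removed and silk sutures tied around both poles of the left kidney to constrict it. After 3 weeks, rats with systolic BP >150 mmHg were used. Compound given po daily to 4 rats. Systolic BP by tail-cuff plethysmography at the listed day/hour after dosing.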

[13] = species: Rattus norvegicus; experiment: Hypotensive activity in renal hypertensive rats by using tail-cuff method measured as BP on (3/2)day/h postdrug; outline: as §8
[14] = species: Rattus norvegicus; experiment: Hypotensive activity in renal hypertensive rats by using tail-cuff method measured as BP on (3/0) day/h postdrug; outline: as §8
[15] = species: Rattus norvegicus; experiment: Hypotensive activity in renal hypertensive rats by using tail-cuff method measured as BP on (1/2) day/h postdrug; outline: as §8
[16] = species: Rattus norvegicus; experiment: Hypotensive activity in renal hypertensive rats by using tail-cuff method measured as BP on (2/2) day/h postdrug; outline: as §8
[17] = species: Rattus norvegicus; experiment: Hypotensive activity in renal hypertensive rats by using tail-cuff method measured as BP on (2/0) day/h postdrug; outline: as §8

## OCCN1CCC2(CC1)Oc1ccccc1C2n1cccc1 (stereo not given)
[1]
  BP: 170 mmHg
[2]
  Delta blood pressure: 39 mmHg

## c1ccc(CN2CCC3(C2)Oc2ccccc2C3n2cccc2)cc1 (stereo not given)
[3]
  Delta blood pressure: 27 mmHg
[4]
  Delta blood pressure: -10 mmHg
[5]
  BP: 198 mmHg
[6]
  BP: 211 mmHg
[7]
  Delta blood pressure: 18 mmHg
[8]
  Delta blood pressure: 42 mmHg
[9]
  BP: 171 mmHg
[10]
  BP: 185 mmHg

## CCN(CC)CCN1CCC2(CC1)Oc1ccccc1C2n1cccc1 (stereo not given)
[1]
  BP: 185 mmHg
[2]
  Delta blood pressure: 38 mmHg

## c1ccc2c(c1)OC1(CCNC1)C2n1cccc1 (stereo not given)
[11]
  Delta blood pressure: 17 mmHg
[5]
  BP: 200 mmHg
[6]
  BP: 223 mmHg
  Delta blood pressure: 58 mmHg
[9]
  BP: 179 mmHg
  Delta blood pressure: 36 mmHg
[10]
  BP: 181 mmHg
  Delta blood pressure: 13 mmHg

## CN1CCC2(C1)Oc1ccccc1C2n1cccc1 (stereo in doubt; 10)
[6]; 50 mg/kg
  BP: 197 mmHg
  Delta blood pressure: 38 mmHg

## CN1CCC2(C1)Oc1ccccc1C2n1cccc1 (stereo in doubt; 11)
[6]; 50 mg/kg
  BP: 180 mmHg
  Delta blood pressure: 14 mmHg

## C[C@H](CS)C(=O)N1CCC[C@H]1C(=O)O [CAPTOPRIL]
[12]
  BP: 192 mmHg
[13]
  BP: 152 mmHg
[14]
  BP: 163 mmHg
[15]
  BP: 181 mmHg
[16]
  BP: 169 mmHg
[17]
  BP: 185 mmHg
